Our source for the IC50 and IC90 values is ChEMBL document CHEMBL1128465, “Synthesis and evaluation of certain thiosangivamycin analogs as potential inhibitors of cell proliferation and human cytomegalovirus” (J Med Chem, 1995).

In experiment [1] the test system is Human alphaherpesvirus 1. The experiment is described as follows: Antiviral activity against herpes simplex virus type 1(HSV-1) ELISA method. Type of experiment: functional, organism-based. For orientation: An ELISA detects its analyte on a solid surface through an enzyme-linked reagent.
The subject of experiment [2] is Human betaherpesvirus 5. The experiment is described as follows: In vitro antiviral activity against human cytomegalovirus by plaque method. Format: functional, organism-based. A digest of the protocol: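 HCMV plaque reduction assay; result given as IC50 (concentration reducing plaque number by 50%). Averages from two or four experiments, some from a single experiment; highest concentration tested 100.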

Experiment [3] relates to HFF. The experiment is described as follows: Visual cytotoxicity scored on HFF cells at the time of HCMV plaque enumeration. Format: functional, cell-based, Homo sapiens. A digest of the protocol: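 Stationary HFF cells not affected by the plaque-assay virus examined microscopically for cytotoxicity, scored at the time HCMV plaques were counted. Top concentration tested 100; averages of two or four experiments, some single.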

Experiment [4] concerns KB. As to the kind of experiment: In vitro inhibition of KB cell proliferation. Type of experiment: functional, cell-based, Homo sapiens. A digest of the protocol: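 KB cells grown over two population doublings of untreated controls with compound; proliferation quantified by crystal violet staining and spectrophotometric reading of dye eluted from stained cells. Values are IC50s averaged from two or four experiments, some from a single experiment.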

Experiment [5] concerns Human betaherpesvirus 5. As to the kind of experiment: In vitro antiviral activity against human cytomegalovirus by yield reduction assay. Type of experiment: functional. The gist of the method:
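HCMV yield reduction assay; result given as IC90. Averages from two or four experiments, some single; highest concentration tested 100.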

Experiment [6] concerns L1210. The experiment is described as follows: Inhibition of L1210 murine leukemic cells proliferation in vitro. Type of experiment: functional, cell-based, Mus musculus. The gist of the method:
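L1210 murine leukemia cells grown with compound; cell counts taken at 0, 48 and 96 h. Where growth rate in treated cultures fell during the run, the 48–96 h rate was used.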

For `N#Cc1cn(C2C=CC(CO)O2)c2ncnc(N)c12` (stereo not given), the IC50 in experiment [1] (Human alphaherpesvirus 1) was 41 µM; in experiment [2] (Human betaherpesvirus 5) it was 5100 nM; in experiment [3] (Homo sapiens, HFF), more than 100 µM; in experiment [4] (Homo sapiens, KB), 176 µM. The compound also gave a concentration for an effect of 90% (IC90) in experiment [5] (Human betaherpesvirus 5) of more than 100 µM.
`NC(=S)c1cn(C2CCC(CO)O2)c2ncnc(N)c12` (stereo not given): the IC50 in experiment [1] (Human alphaherpesvirus 1) came out at 6 µM; in experiment [2] (Human betaherpesvirus 5), 2500 nM; in experiment [3] (Homo sapiens, HFF) it was 29 µM; in experiment [6] (Mus musculus, L1210), 24000 nM; in experiment [4] (Homo sapiens, KB) it was 11 µM. The compound further returned an IC90 in experiment [5] (Human betaherpesvirus 5) of 12 µM.
For `N#Cc1cn(C2OC(CO)CC2O)c2ncnc(N)c12` (stereo not given), the IC50 in experiment [1] (Human alphaherpesvirus 1) was determined as 2.6 µM; in experiment [2] (Human betaherpesvirus 5), 400 nM; in experiment [3] (Homo sapiens, HFF), 3 µM; in experiment [6] (Mus musculus, L1210), 100 nM; in experiment [4] (Homo sapiens, KB) it was 4 µM. This compound returned an IC90 in experiment [5] (Human betaherpesvirus 5) of 1.4 µM.
In the case of `NC(=S)c1cn(C2OC(CO)CC2O)c2ncnc(N)c12` (stereo not given), the concentration for half-maximal inhibition (IC50) was 58 µM in experiment [1] (Human alphaherpesvirus 1); 500 nM in experiment [2] (Human betaherpesvirus 5); 2.1 µM in experiment [3] (Homo sapiens, HFF); 600 nM in experiment [6] (Mus musculus, L1210); 3 µM in experiment [4] (Homo sapiens, KB). Also, in experiment [5] (Human betaherpesvirus 5), the IC90 came out at 3 µM.
On to `NC(=S)c1cn([C@@H]2O[C@H](CO)[C@@H](O)[C@H]2O)c2ncnc(N)c12`, for which the concentration for half-maximal inhibition (IC50) in experiment [2] (Human betaherpesvirus 5) is 400 nM; in experiment [3] (Homo sapiens, HFF), 0.32 µM; in experiment [6] (Mus musculus, L1210) it was 30 nM; in experiment [4] (Homo sapiens, KB) it was 0.03 µM. For the same compound, it took 0.1 µM to reach the 90% level in experiment [5] (Human betaherpesvirus 5) (IC90).
As for `NC(=S)c1cn([C@@H]2O[C@H](CO)[C@H](O)[C@H]2O)c2ncnc(N)c12`, the IC50 in experiment [1] (Human alphaherpesvirus 1) is 1.9 µM; in experiment [2] (Human betaherpesvirus 5), 600 nM; in experiment [3] (Homo sapiens, HFF), 0.6 µM; in experiment [6] (Mus musculus, L1210), 500 nM; in experiment [4] (Homo sapiens, KB), 1 µM. In experiment [5] (Human betaherpesvirus 5), this compound returned a 90% effect concentration (IC90) of 0.4 µM.
For the compound `N#Cc1cn([C@@H]2O[C@H](CO)[C@@H](O)[C@@H]2N)c2ncnc(N)c12`, the IC50 is 320 µM in experiment [1] (Human alphaherpesvirus 1); more than 100 µM in experiment [3] (Homo sapiens, HFF); 100000 nM in experiment [6] (Mus musculus, L1210). It took 110 µM to reach the 90% level in experiment [5] (Human betaherpesvirus 5) (IC90).
With `NC(=S)c1cn([C@H]2C[C@H](O)[C@@H](CO)O2)c2ncnc(N)c12`, the IC50 in experiment [1] (Human alphaherpesvirus 1) is 8.2 µM; in experiment [2] (Human betaherpesvirus 5) it was 5700 nM; in experiment [3] (Homo sapiens, HFF), 41 µM; in experiment [6] (Mus musculus, L1210) it was 3900 nM; in experiment [4] (Homo sapiens, KB), 7 µM. This compound also returned a 90% effect concentration (IC90) in experiment [5] (Human betaherpesvirus 5) of 15 µM.
Take `N#Cc1cn([C@H]2C[C@H](O)[C@@H](CO)O2)c2ncnc(N)c12`: the IC50 in experiment [1] (Human alphaherpesvirus 1) turned out to be 4.5 µM; in experiment [2] (Human betaherpesvirus 5), 35000 nM; in experiment [3] (Homo sapiens, HFF), 66 µM; in experiment [6] (Mus musculus, L1210) it was 80000 nM; in experiment [4] (Homo sapiens, KB), 25 µM. In addition, in experiment [5] (Human betaherpesvirus 5), it took 13 µM to reach the 90% level (IC90).
`N=C(S)c1cn([C@@H]2O[C@H](CO)[C@@H](O)[C@@H]2N)c2ncnc(N)c12`: the IC50 worked out at 28 µM in experiment [1] (Human alphaherpesvirus 1); 1600 nM in experiment [2] (Human betaherpesvirus 5); 73 µM in experiment [3] (Homo sapiens, HFF); 2000 nM in experiment [6] (Mus musculus, L1210); 2.5 µM in experiment [4] (Homo sapiens, KB). This compound also registered a 90% effect concentration (IC90) in experiment [5] (Human betaherpesvirus 5) of 41 µM.
In the case of `NC(=S)c1cn([C@@H]2O[C@H](CO)[C@@H](O)[C@@H]2O)c2ncnc(N)c12`, the IC50 in experiment [1] (Human alphaherpesvirus 1) turned out to be 4.7 µM; in experiment [2] (Human betaherpesvirus 5) it was 900 nM; in experiment [3] (Homo sapiens, HFF), 29 µM; in experiment [6] (Mus musculus, L1210) it was 5000 nM; in experiment [4] (Homo sapiens, KB), 2 µM. Moreover, in experiment [5] (Human betaherpesvirus 5), the 90% effect level (IC90) was put at 1.9 µM.
With `NC(=S)c1cn(C2C=CC(CO)O2)c2ncnc(N)c12` (stereo not given), the half-maximal inhibitory concentration (IC50) was 14 µM in experiment [1] (Human alphaherpesvirus 1); 2700 nM in experiment [2] (Human betaherpesvirus 5); 18 µM in experiment [3] (Homo sapiens, HFF); 3000 nM in experiment [6] (Mus musculus, L1210); 5 µM in experiment [4] (Homo sapiens, KB). In experiment [5] (Human betaherpesvirus 5), this compound returned an IC90 of 5 µM.
Consider `N#Cc1cn(C2CCC(CO)O2)c2ncnc(N)c12` (stereo not given), for which the 50% inhibitory concentration (IC50) in experiment [1] (Human alphaherpesvirus 1) was 21 µM; in experiment [2] (Human betaherpesvirus 5), 19000 nM; in experiment [3] (Homo sapiens, HFF), more than 100 µM; in experiment [4] (Homo sapiens, KB) it was 88 µM. The IC90 in experiment [5] (Human betaherpesvirus 5) amounted to 90 µM.
As to `C[C@H]1OC(n2cc(C(=N)S)c3c(N)ncnc32)[C@H](O)[C@@H]1O` (stereo not given in full), the IC50 in experiment [2] (Human betaherpesvirus 5) stood at 3100 nM; in experiment [3] (Homo sapiens, HFF), 3.2 µM; in experiment [6] (Mus musculus, L1210), 3000 nM; in experiment [4] (Homo sapiens, KB) it was 0.5 µM.
As for `N#Cc1cn([C@@H]2O[C@H](CO)[C@@H](O)[C@H]2O)c2ncnc(N)c12` (stereo in doubt; 2) [TOYOCAMYCIN], the concentration for half-maximal inhibition (IC50) in experiment [1] came to 0.4 µM; in experiment [2], 300 nM; in experiment [3] (hff) it was 0.3 µM; in experiment [6] (l1210), 100 nM; in experiment [4] (kb) it was 0.1 µM. The 90% effect level in experiment [5] (IC90) was put at 0.3 µM.
The compound `N#Cc1cn([C@@H]2O[C@H](CO)[C@@H](O)[C@H]2O)c2ncnc(N)c12` (stereo in doubt; 6) [TOYOCAMYCIN] showed a half-maximal inhibitory concentration (IC50) in experiment [4] (kb) of 17 µM. In experiment [5], this compound came in with an IC90 of 14 µM.
Take `N#Cc1cn([C@@H]2O[C@H](CO)[C@@H](O)[C@H]2O)c2ncnc(N)c12` (stereo in doubt; A) [TOYOCAMYCIN]: the values for the half-inhibitory concentration (IC50) in experiment [2] and in experiment [3] (hff) were 100 nM and 0.03 µM, respectively.
For the compound `Nc1nc2c(ncn2COC(CO)CO)c(=O)[nH]1` [GANCICLOVIR], the IC50 in experiment [3] (Homo sapiens, HFF) was more than 100 µM; in experiment [4] (Homo sapiens, KB), more than 100 µM. In addition, the 90% effect level in experiment [5] (Human betaherpesvirus 5) (IC90) was put at 1.8 µM.

As usually defined, the IC50 is the concentration needed to halve the response being measured. One may read the IC90 as the concentration at which the effect reaches the 90% level.
